Columns and labels:
Hepatitis B virus [1] = test: Antiviral activity against Hepatitis B virus infected in HepG2.2.15 assessed as inhibition of HBV replication at <227.0 +/- 4.1 uM by quantitative Southern blot hybridization analysis; assay type: functional, organism-based; details: hepg2 2.2.15
[2] = Cytotoxicity against human HepG2(2.2.15) after 9 days by neutral dye uptake method; assay type: cell-based; details: HepG2(2.2.15) cells
Outline: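 Confluent 2.2.15 cells were exposed to compound in culture medium for 9 consecutive days, with untreated controls on every plate. Viability was read as neutral red uptake by absorbance at 510 nm relative to untreated cells, giving CC50. Mean and SD of three separate experiments.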

Hepatitis B virus [3] = test: Antiviral activity against Hepatitis B virus infected in HepG2.2.15 assessed as inhibition of HBsAg production at <227.0 +/- 4.1 uM by EIA; assay type: functional, organism-based; details: hepg2 2.2.15
[4] = Selectivity index, ratio of CC50 for human HepG2.2.15 cells to IC50 for inhibition of Hepatitis B virus DNA replication; assay type: functional
Outline: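 SI = CC50/IC50. CC50 is from neutral red uptake after 9 days of treatment. IC50 is from Southern blot of intracellular HBV DNA after eight daily doses, in 2.2.15 cells.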

Hepatitis B virus [5] = test: Antiviral activity against Hepatitis B virus infected in HepG2.2.15 assessed as inhibition of HBsAg production at <2183.1 +/- 4.1 by EIA; assay type: functional, organism-based; details: hepg2 2.2.15
Hepatitis B virus [6] = test: Antiviral activity against Hepatitis B virus infected in HepG2.2.15 assessed as inhibition of HBV replication by quantitative Southern blot hybridization analysis; assay type: functional, organism-based; details: HepG2 2.2.15
Outline: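 Confluent 2.2.15 cells in RPMI 1640 with 2% FBS, dosed daily for eight consecutive days, with medium and compound replaced each day; untreated cell control. Intracellular HBV DNA quantified by Southern blot hybridization eight days after first treatment. IC50 is 50% inhibitory concentration; mean and SD of three separate experiments.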

Hepatitis B virus [7] = test: Antiviral activity against Hepatitis B virus infected in HepG2.2.15 assessed as inhibition of HBsAg production at <101.2 +/- 3.8 by EIA; assay type: functional, organism-based; details: hepg2 2.2.15
Hepatitis B virus [8] = test: Antiviral activity against Hepatitis B virus infected in HepG2.2.15 assessed as inhibition of HBsAg production at <76.3 +/- 3.3 uM by EIA; assay type: functional, organism-based; details: hepg2 2.2.15
Hepatitis B virus [9] = test: Antiviral activity against Hepatitis B virus infected in HepG2.2.15 assessed as inhibition of HBsAg production at <91.2 +/- 3.5 uM by EIA; assay type: functional, organism-based; details: hepg2 2.2.15
Hepatitis B virus [10] = test: Antiviral activity against Hepatitis B virus infected in HepG2.2.15 assessed as inhibition of HBV replication at <86.9 +/- 3.6 uM by quantitative Southern blot hybridization analysis; assay type: functional, organism-based; details: hepg2 2.2.15
Hepatitis B virus [11] = test: Antiviral activity against Hepatitis B virus infected in HepG2.2.15 assessed as inhibition of HBsAg production at <86.9 +/- 3.6 uM by EIA; assay type: functional, organism-based; details: hepg2 2.2.15
Hepatitis B virus [12] = test: Antiviral activity against Hepatitis B virus infected in HepG2.2.15 assessed as inhibition of HBsAg production at <64.5 +/- 4.2 uM by EIA; assay type: functional, organism-based; details: hepg2 2.2.15
Hepatitis B virus [13] = test: Antiviral activity against Hepatitis B virus infected in HepG2.2.15 assessed as inhibition of HBV replication at <64.5 +/- 4.2 uM by quantitative Southern blot hybridization analysis; assay type: functional, organism-based; details: hepg2 2.2.15
Hepatitis B virus [14] = test: Antiviral activity against Hepatitis B virus infected in HepG2.2.15 assessed as inhibition of HBV replication at <74.8 +/- 3.9 uM by quantitative Southern blot hybridization analysis; assay type: functional, organism-based; details: hepg2 2.2.15
Hepatitis B virus [15] = test: Antiviral activity against Hepatitis B virus infected in HepG2.2.15 assessed as inhibition of HBsAg production at <74.8 +/- 3.9 uM by EIA; assay type: functional, organism-based; details: hepg2 2.2.15
Hepatitis B virus [16] = test: Antiviral activity against Hepatitis B virus infected in HepG2.2.15 assessed as inhibition of HBV replication at <245.1 +/- 4.8 uM by quantitative Southern blot hybridization analysis; assay type: functional, organism-based; details: hepg2 2.2.15
Hepatitis B virus [17] = test: Antiviral activity against Hepatitis B virus infected in HepG2.2.15 assessed as inhibition of HBsAg production at <245.1 +/- 4.8 uM by EIA; assay type: functional, organism-based; details: hepg2 2.2.15
Hepatitis B virus [18] = test: Antiviral activity against Hepatitis B virus infected in HepG2.2.15 assessed as inhibition of HBV replication at <900.5 +/- 5.3 uM by quantitative Southern blot hybridization analysis; assay type: functional, organism-based; details: hepg2 2.2.15
[19] = Selectivity index, ratio of CC50 for human HepG2.2.15 cells to IC50 for inhibition of HBsAg production; assay type: functional
Outline: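 SI = CC50/IC50. CC50 is from neutral red uptake after 9 days of treatment. IC50 is from HBsAg EIA after eight daily doses, in 2.2.15 cells.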

Hepatitis B virus [20] = test: Antiviral activity against Hepatitis B virus infected in HepG2.2.15 assessed as inhibition of HBsAg production by EIA; assay type: functional, organism-based; details: HepG2 2.2.15
Outline: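 HBsAg secreted into the medium by confluent 2.2.15 cultures (RPMI 1640, 2% FBS) measured by semiquantitative enzyme immunoassay eight days after the first of eight consecutive daily treatments. Medium and compound were renewed daily, with an untreated cell control. Gives the 50% inhibitory concentration; mean and SD from three separate experiments.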

Hepatitis B virus [21] = test: Antiviral activity against Hepatitis B virus infected in HepG2.2.15 assessed as inhibition of HBV replication at <757.8 +/- 4.3 uM by quantitative Southern blot hybridization analysis; assay type: functional, organism-based; details: hepg2 2.2.15
Hepatitis B virus [22] = test: Antiviral activity against Hepatitis B virus infected in HepG2.2.15 assessed as inhibition of HBV replication at <64.5 +/- 2.8 uM by quantitative Southern blot hybridization analysis; assay type: functional, organism-based; details: hepg2 2.2.15
Hepatitis B virus [23] = test: Antiviral activity against Hepatitis B virus infected in HepG2.2.15 assessed as inhibition of HBsAg production at <80.1 +/- 3.5 uM by EIA; assay type: functional, organism-based; details: hepg2 2.2.15
Hepatitis B virus [24] = test: Antiviral activity against Hepatitis B virus infected in HepG2.2.15 assessed as inhibition of HBsAg production at <60.8 +/- 4.6 uM by EIA; assay type: functional, organism-based; details: hepg2 2.2.15
Hepatitis B virus [25] = test: Antiviral activity against Hepatitis B virus infected in HepG2.2.15 assessed as inhibition of HBV replication at <739.9 +/- 3.6 uM by quantitative Southern blot hybridization analysis; assay type: functional, organism-based; details: hepg2 2.2.15
Hepatitis B virus [26] = test: Antiviral activity against Hepatitis B virus infected in HepG2.2.15 assessed as inhibition of HBV replication at <102.7 +/- 3.3 uM by quantitative Southern blot hybridization analysis; assay type: functional, organism-based; details: hepg2 2.2.15
Hepatitis B virus [27] = test: Antiviral activity against Hepatitis B virus infected in HepG2.2.15 assessed as inhibition of HBsAg production at <102.7 +/- 3.3 uM by EIA; assay type: functional, organism-based; details: hepg2 2.2.15
Hepatitis B virus [28] = test: Antiviral activity against Hepatitis B virus infected in HepG2.2.15 assessed as inhibition of HBV replication at <209.8 +/- 4.7 uM by quantitative Southern blot hybridization analysis; assay type: functional, organism-based; details: hepg2 2.2.15
Hepatitis B virus [29] = test: Antiviral activity against Hepatitis B virus infected in HepG2.2.15 assessed as inhibition of HBV replication at <506.3 +/- 3.2 uM by quantitative Southern blot hybridization analysis; assay type: functional, organism-based; details: hepg2 2.2.15
Hepatitis B virus [30] = test: Antiviral activity against Hepatitis B virus infected in HepG2.2.15 assessed as inhibition of HBV replication at <556.9 +/- 1.8 uM by quantitative Southern blot hybridization analysis; assay type: functional, organism-based; details: hepg2 2.2.15
Hepatitis B virus [31] = test: Antiviral activity against Hepatitis B virus infected in HepG2.2.15 assessed as inhibition of HBV replication at <622.8 +/- 3.4 uM by quantitative Southern blot hybridization analysis; assay type: functional, organism-based; details: hepg2 2.2.15
Hepatitis B virus [32] = test: Antiviral activity against Hepatitis B virus infected in HepG2.2.15 assessed as inhibition of HBsAg production at <163.9 +/- 4.4 uM by EIA; assay type: functional, organism-based; details: hepg2 2.2.15

## Cn1c(CSc2ccccc2)nc2c(CN3CCCC3)c(O)ccc21
Hepatitis B virus [1]
  IC50: Not Active
[2]
  CC50 at 216 h: 227 µM
Hepatitis B virus [3]
  IC50: Not Active

## Nc1ccn([C@@H]2CS[C@H](CO)O2)c(=O)n1 [LAMIVUDINE]
[4]
  Selectivity Index: 9.1
[2]
  CC50 at 216 h: 2180 µM
Hepatitis B virus [5]
  IC50: Not Active

## Cc1nccn1Cc1c(O)ccc2c1nc(CSc1ccccc1)n2C
[4]
  Selectivity Index: 13
Hepatitis B virus [6]
  IC50: 7.8 µM
[2]
  CC50 at 216 h: 101 µM
Hepatitis B virus [7]
  IC50: Not Active

## Cn1c(CSc2ccccc2)nc2c(Cn3ccnc3)c(O)ccc21
[4]
  Selectivity Index: 8.4
Hepatitis B virus [6]
  IC50: 9.1 µM
[2]
  CC50 at 216 h: 76.3 µM
Hepatitis B virus [8]
  IC50: Not Active

## Cc1ccc(SCc2nc3c(Cn4ccnc4C)c(O)ccc3n2C)cc1
[4]
  Selectivity Index: 2.5
Hepatitis B virus [6]
  IC50: 36.1 µM
Hepatitis B virus [9]
  IC50: Not Active
[2]
  CC50 at 216 h: 91.2 µM

## Cn1c(CSc2ccccc2)nc2c(CN3CCOCC3)c(O)ccc21
Hepatitis B virus [10]
  IC50: Not Active
Hepatitis B virus [11]
  IC50: Not Active
[2]
  CC50 at 216 h: 86.9 µM

## COc1ccc(SCc2nc3c(Cn4ccnc4)c(O)ccc3n2C)cc1
Hepatitis B virus [12]
  IC50: Not Active
[2]
  CC50 at 216 h: 64.5 µM
Hepatitis B virus [13]
  IC50: Not Active

## Cn1c(CSc2ccc(F)cc2)nc2c(CN3CCCC3)c(O)ccc21
Hepatitis B virus [14]
  IC50: Not Active
[2]
  CC50 at 216 h: 74.8 µM
Hepatitis B virus [15]
  IC50: Not Active

## CN(C)Cc1c(O)ccc2c1nc(CSc1ccccc1)n2C
[2]
  CC50 at 216 h: 245 µM
Hepatitis B virus [16]
  IC50: Not Active
Hepatitis B virus [17]
  IC50: Not Active

## Cn1c(C[S+]([O-])c2ccccc2)nc2c(CN3CCOCC3)c(O)ccc21 (configuration not stated)
Hepatitis B virus [18]
  IC50: Not Active
[2]
  CC50 at 216 h: 900 µM
[19]
  Selectivity Index: 2.2
Hepatitis B virus [20]
  IC50: 401 µM

## Cc1ccc([S+]([O-])Cc2nc3c(Cn4ccnc4)c(O)ccc3n2C)cc1 (configuration not stated)
Hepatitis B virus [21]
  IC50: Not Active
[2]
  CC50 at 216 h: 758 µM
[19]
  Selectivity Index: 4.3
Hepatitis B virus [20]
  IC50: 176 µM

## CN1CCN(Cc2c(O)ccc3c2nc(CSc2ccc(F)cc2)n3C)CC1
[2]
  CC50 at 216 h: 64.5 µM
[19]
  Selectivity Index: 6
Hepatitis B virus [20]
  IC50: 10.7 µM
Hepatitis B virus [22]
  IC50: Not Active

## Cn1c(CSc2ccc(F)cc2)nc2c(Cn3ccnc3)c(O)ccc21
[4]
  Selectivity Index: 6.9
Hepatitis B virus [6]
  IC50: 11.6 µM
[2]
  CC50 at 216 h: 80.1 µM
Hepatitis B virus [23]
  IC50: Not Active

## Cc1ccc(SCc2nc3c(Cn4ccnc4)c(O)ccc3n2C)cc1
[4]
  Selectivity Index: 1.9
Hepatitis B virus [6]
  IC50: 32.6 µM
[2]
  CC50 at 216 h: 60.8 µM
Hepatitis B virus [24]
  IC50: Not Active

## Cn1c(CS(=O)(=O)c2ccccc2)nc2c(CN3CCOCC3)c(O)ccc21
Hepatitis B virus [25]
  IC50: Not Active
[2]
  CC50 at 216 h: 740 µM
[19]
  Selectivity Index: 2.3
Hepatitis B virus [20]
  IC50: 326 µM

## COc1cccc(SCc2nc3c(Cn4ccnc4C)c(O)ccc3n2C)c1
Hepatitis B virus [26]
  IC50: Not Active
[2]
  CC50 at 216 h: 103 µM
Hepatitis B virus [27]
  IC50: Not Active

## CN1CCN(Cc2c(O)ccc3c2nc(CSc2ccccc2)n3C)CC1
Hepatitis B virus [28]
  IC50: Not Active
[2]
  CC50 at 216 h: 210 µM
[19]
  Selectivity Index: 7.8
Hepatitis B virus [20]
  IC50: 27 µM

## Cc1ccc(S(=O)(=O)Cc2nc3c(Cn4ccnc4)c(O)ccc3n2C)cc1
Hepatitis B virus [29]
  IC50: Not Active
[2]
  CC50 at 216 h: 506 µM
[19]
  Selectivity Index: 8.1
Hepatitis B virus [20]
  IC50: 62.6 µM

## Cn1c(C[S+]([O-])c2ccccc2)nc2c(Cn3ccnc3)c(O)ccc21 (configuration not stated)
Hepatitis B virus [30]
  IC50: Not Active
[2]
  CC50 at 216 h: 557 µM
[19]
  Selectivity Index: 2.9
Hepatitis B virus [20]
  IC50: 189 µM

## Cn1c(CS(=O)(=O)c2ccccc2)nc2c(Cn3ccnc3)c(O)ccc21
Hepatitis B virus [31]
  IC50: Not Active
[2]
  CC50 at 216 h: 623 µM
[19]
  Selectivity Index: 8.9
Hepatitis B virus [20]
  IC50: 70.2 µM

## COc1ccc(SCc2nc3c(Cn4ccnc4C)c(O)ccc3n2C)cc1
[4]
  Selectivity Index: 3.7
Hepatitis B virus [6]
  IC50: 44.5 µM
[2]
  CC50 at 216 h: 164 µM
Hepatitis B virus [32]
  IC50: Not Active

From ChEMBL document CHEMBL1287795, “Synthesis and biological evaluation of 1H-benzimidazol-5-ols as potent HBV inhibitors” (Bioorg Med Chem Lett, 2010)
